Reference: article PMC11698471 (Neuropharmacology, 2022)

Legend:
[1] = test system: MPTP-treated parkinsonian macaques; assay: PDE9i - L-DOPA co-administration trial in MPTP parkinsonian macaques; format: in vivo, Macaca Mulatta and Fascicularis; details: L-DOPA suboptimal dose s.c. alone, typical average
[2] = Plasma pharmacokinetics in awake macaques; format: in vivo, Macaca Mulatta and Fascicularis; details: suboptimal L-DOPA + PDE9i 5 mg/kg vs PDE9i vehicle
Outline: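 Two awake, chair-trained MPTP-parkinsonian macaques from the behavioural cohort were restrained unsedated. Test compound (s.c., 5 mg/kg, or 0 mg/kg vehicle) was given with each animal's sub-optimal s.c. L-DOPA methyl ester/benserazide dose. Saphenous vascular-port blood was drawn pre-injection and at 60, 120 and 180 min. Each treatment was given twice, and samples were processed in duplicate. Plasma was stored at −80°C for LC/MS.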

[3] = test system: MPTP-treated parkinsonian macaques; assay: L-Dopa responses of the parkinsonian macaques; format: in vivo, Macaca Mulatta and Fascicularis
[4] = test system: PDE 5 and 6; details: cited from earlier work
[5] = test system: PDE 9, 10, and 11; details: cited from earlier work
[6] = test system: L-DOPA-induced abnormal involuntary movements; details: rodents; ref Giorgi et al., 2008; Picconi et al., 2011; cited from earlier work

plasma levels of L-DOPA with PDE9i addition [2] | LID (dyskinesia score at peak-dose effect of L-dopa) ([3]; monkey 1, scale 0 to 27) | LID (dyskinesia score at peak-dose effect of L-dopa) ([3]; monkey 2, scale 0 to 27) | LID (dyskinesia score at peak-dose effect of L-dopa) ([3]; monkey 3, scale 0 to 27) | LID (dyskinesia score at peak-dose effect of L-dopa) ([3]; monkey 4, scale 0 to 27) | LID (dyskinesia score at peak-dose effect of L-dopa) ([3]; monkey 5, scale 0 to 27) | LID (dyskinesia score at peak-dose effect of L-dopa) ([3]; monkey 6, scale 0 to 27) | Structure (SMILES) | response duration ("on" state) [1] [min] | MDS ON (motor disability score at the peak-dose effect of L-dopa) ([3]; monkey 1, scale 0 to 39, MDS OFF 17) | MDS ON (motor disability score at the peak-dose effect of L-dopa) ([3]; monkey 2, scale 0 to 39, MDS OFF 17) | MDS ON (motor disability score at the peak-dose effect of L-dopa) ([3]; monkey 3, scale 0 to 39, MDS OFF 19) | MDS ON (motor disability score at the peak-dose effect of L-dopa) ([3]; monkey 4, scale 0 to 39, MDS OFF 22) | MDS ON (motor disability score at the peak-dose effect of L-dopa) ([3]; monkey 5, scale 0 to 39, MDS OFF 23) | MDS ON (motor disability score at the peak-dose effect of L-dopa) ([3]; monkey 6, scale 0 to 39, MDS OFF 23.5) | affinity for PDE 5 and 6 [4] | affinity for PDE 9, 10, and 11 [5] | L-DOPA-induced abnormal involuntary movements [6]
remained unchanged | 13 | 11.5 | 10 | 9 | 7 | 11 | N[C@@H](Cc1ccc(O)c(O)c1)C(=O)O [L-DOPA] | ~100 | 1.5 | 1.5 | 3.5 | 4.5 | 8.5 | 3.5 | – | – | –
– | – | – | – | – | – | – | CCCOc1ccccc1-c1nc2nn[nH]c2c(=O)[nH]1 [zaprinast] | – | – | – | – | – | – | – | moderate | weak | reduction of L-DOPA-induced abnormal involuntary movements
